# Measurements from PubChem BioAssay AID588748 (Vanderbilt Specialized Chemistry Center, 2011).
# The source made the active and inactive calls.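 The calls were made as follows: active = a clear dose-dependent boost of the acetylcholine calcium response in rat M2 cells, with a fitted potency; inactive = the rest.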
# Biological target: Muscarinic acetylcholine receptor M2 (Rattus norvegicus) (UniProt P10980)
# Assay: potentiation of ACh at rat M2 – CHO Gqi5 cells, calcium fluorescence, counter-screen for M4 PAM project, dose response (AID 588748)
# Conditions: CHO rM2/Gqi5 calcium mobilization, PAM mode, FDSS
# Method in brief: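 material = rat M2/Gqi5 CHO cells | reagent = acetylcholine at EC20, followed by acetylcholine at EC80 | incubation = compound 144 s before EC20 ACh, EC80 ACh 86 s later, 37 °C | detection = Fluo-4 calcium fluorescence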
# Muscarinic acetylcholine receptor M2 (Rattus norvegicus), sequence (P10980 whole entry, looked up): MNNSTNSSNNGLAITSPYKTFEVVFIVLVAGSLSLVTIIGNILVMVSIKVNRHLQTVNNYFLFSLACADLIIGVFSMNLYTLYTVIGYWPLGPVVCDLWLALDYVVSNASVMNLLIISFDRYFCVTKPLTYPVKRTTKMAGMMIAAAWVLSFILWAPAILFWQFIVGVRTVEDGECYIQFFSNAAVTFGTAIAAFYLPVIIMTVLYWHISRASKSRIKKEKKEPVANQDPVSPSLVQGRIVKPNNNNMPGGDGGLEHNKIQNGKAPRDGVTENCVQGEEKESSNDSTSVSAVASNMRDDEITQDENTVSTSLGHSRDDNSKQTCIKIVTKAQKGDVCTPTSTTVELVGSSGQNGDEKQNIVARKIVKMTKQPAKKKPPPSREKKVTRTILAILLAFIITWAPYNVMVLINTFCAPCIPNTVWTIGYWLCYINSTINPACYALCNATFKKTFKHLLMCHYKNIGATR
compound,measurement,setting,value
Cc1nc2sc(C(=O)NCc3ccccc3)c(N)c2c(C)c1Cl,percent of ACh max response,at 37.4 µM (top of the series),inactive
Cc1nc2sc(C(=O)NC3CC3)c(N)c2c(C)c1Cl,EC50,,640 nM
Cc1nc2sc(C(=O)NCCc3ccncc3)c(N)c2c(C)c1Cl,percent of ACh max response,at 30 µM (top of the series),inactive
Cc1nc2sc(C(=O)NCc3cccc(F)c3F)c(N)c2c(C)c1Cl,percent of ACh max response,at 30 µM (top of the series),inactive
Cc1nc2sc(C(=O)NCc3ccc4c(c3)OCO4)c(N)c2c(C)c1Cl,percent of ACh max response,at 36.8 µM (top of the series),inactive
Cc1nc2sc(C(=O)NCc3nccs3)c(N)c2c(C)c1Cl,percent of ACh max response,at 30 µM (top of the series),inactive
Cc1nc2sc(C(=O)NCc3cccnc3)c(N)c2c(C)c1Cl,percent of ACh max response,at 45.3 µM (top of the series),inactive
Cc1nc2sc(C(=O)NCc3ccncn3)c(N)c2c(C)c1Cl,percent of ACh max response,at 30 µM (top of the series),inactive
Cc1nc2sc(C(=O)NCc3ccncc3)c(N)c2c(C)c1Cl,percent of ACh max response,at 45.3 µM (top of the series),inactive
